Only a selection was taken, and hits are over-represented in it overall.
Insulin prom act – activators of insulin promoter-driven GFP, primary screen, imaging, TRM-6 cells, eGFP reporter, cell count; plate-scaled: unstimulated 0, stimulated control 100; activation, % at 2 µM; 130,000 tested, 0.81% active; AID 1296, 2008;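 active = activation at 2 µM above a set limit, confirmed on inspection of the cell images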;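 note: share of cells whose green reporter signal exceeds an intensity cutoff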
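material = TRM-6 human fetal islet cells, insulin promoter–eGFP reporter | input = 1,000 TRM-6 cells seeded per well | benchmarks = stimulated versus unstimulated wells as plate controls | measured by = automated fluorescence imaging of paraformaldehyde-fixed, Hoechst-counterstained cells, green channel | schedule = compound exposure 48 h, 37 °C | reagent = tamoxifen at 0.75 µM added at seeding for reporter induction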
* hit, by the source's call; + = active, no number; [ ] = another dose, or the depositor's remark.

SMILES | Insulin prom act
COc1c(OC(C)=O)ccc(/C=N\NC(=O)c2ccc(Br)cc2)c1[N+](=O)[O-] | 0.0
O=C(CNc1cc(S(=O)(=O)N2CCCC2)ccc1OCC(F)(F)F)Nc1cccc(C(F)(F)F)c1 | 7.4
O=C(CCNC(=O)c1ccco1)Nc1ccccc1N1CCOCC1 | -9.1
N#CCCn1cc(C(=O)Nc2ccc([N+](=O)[O-])cc2)c(-c2cc3ccccc3o2)n1 | 5.6
COc1ccccc1NC(=O)C/C(C)=N/NC(=O)COc1c(Br)cc(Br)cc1OC | 5.9
Cc1ccc(NC(=O)c2ccc(-n3cccn3)c([N+](=O)[O-])c2)cc1C | 218.2*
O=C(NCc1ccc(Cl)cc1)C(=O)NCC(c1cccnc1)N1CCN(c2ccc(F)cc2)CC1 (centres undefined) | 164.7*
CN(CCOc1ccccc1)CC(=O)Nc1cc([N+](=O)[O-])ccc1Cl | 9.1
CCOC(=O)c1c(NC(=S)Nc2ccc(Cl)cc2)sc(C)c1C | -5.4
COCc1cc(C)nc(SCC[N+](C)(C)CC(=O)Nc2ccccc2)c1C#N | 8.3
CN(C)S(=O)(=O)c1cc(NC2CC(=O)N(c3ccc(F)cc3)C2=O)ccc1Cl (centres undefined) | -5.6
O=C(c1cc(-c2ccccc2)on1)N1CCN(Cc2ccc3c(c2)OCO3)CC1 | -4.5
S=C(Nc1ccc(Oc2ccc(NC(=S)NC3CCCCC3)cc2)cc1)NC1CCCCC1 | 0.0
CCc1nn(CC(=O)Nc2cc(C)ccc2C)c(=N)s1 | 109.1
COc1ccc(C)cc1NC(=O)CSc1nnc(COc2ccc(Cl)cc2)n1Cc1ccco1 | 141.7*
Cc1cc(NC(=O)C2CCCCC2)ccc1NC(=O)c1ccccc1Cl | 0.0
O=C(c1ccc2c(c1)OCCO2)N1CCN(c2ccc([N+](=O)[O-])cc2)CC1 | 7.1
CN(C)c1cccc(C(=O)N/N=C/c2ccsc2)c1 | -7.1
CCOc1ccc(/C=N/Nc2nc(N3CCCC3)nc(N3CCCC3)n2)cc1OC | -5.7
O=C(Nc1ccc(Cl)cn1)c1ccc(-c2cc(Cl)ccc2Cl)o1 | 3.3
O=C(c1ccccc1F)N1CCCC(c2ccccc2)C1 (centres undefined) | 2.6
Clc1ccc2c(c1)C(N1CCNCC1)Cc1ccccc1S2 (centres undefined) | 506.9*
COc1cc(CCC(=O)Nc2cccc(S(=O)(=O)N(C)C)c2)cc(OC)c1OC | 0.0
Cc1cccc(OCc2n[nH]c(=S)n2C2CCCCC2)c1 | -75.0
Cc1nc2ccc(S(=O)(=O)NC(C(=O)NCc3cccs3)C(C)C)cc2s1 (centres undefined) | 250.0*
SMILES | Insulin prom act
O=C(CSc1nc2ccccc2[nH]1)N1CCN(S(=O)(=O)c2ccc(Cl)cc2)CC1 | 96.9*
CC(C)N1C(=O)CCC1C(=O)NCc1cccs1 (centres undefined) | 0.0
O=C(Nc1cccc(Cl)c1)c1ccc(-n2cncn2)c([N+](=O)[O-])c1 | 6.5
Cc1ccc(CCNC(=O)C2CCN(c3nn4c(=O)cc(C)nc4s3)CC2)cc1 | 107.7
O=C(O)c1ccccc1-c1nc(-c2ccccc2)c(-c2ccccc2)[nH]1 | 289.5*
CCc1cc(CC)c(/C=N/NC(N)=O)c(CC)c1 | 0.0
COc1ccc(N2CCN(C(CNC(=O)C(C)(C)C)c3cccnc3)CC2)cc1 (centres undefined) | 5.9
CCOc1ccc(N2C(=O)C3C(c4ccccc4F)NN(C(=O)c4ccc(C)cc4)C3C2=O)cc1 (centres undefined) | 242.9
O=C(c1ccc(F)cc1)c1cn[nH]c1-c1ccccc1O | 171.0*
CC(C)(C)NC(=O)CN(C(=O)CS(=O)CC(=O)Nc1ccc(F)cc1)c1ccc2c(c1)OCCO2 (centres undefined) | -9.1
Cc1ccc(/C([O-])=C(/C(=S)NCc2ccccc2)[n+]2cccc(CO)c2)cc1[N+](=O)[O-] | +
O=C(CSc1nc2ccccc2s1)CSc1nc2ccccc2s1 | 94.3*
COc1ccc(C(=O)N2CCC(C(=O)O)CC2)cc1 | -5.7
O=S(=O)(Nc1cc(C(F)(F)F)ccc1N1CCOCC1)c1ccc2ccccc2c1 | 385.7*
Clc1ccc(OCc2nnc(-c3ccccc3Br)o2)c(Cl)c1 | 120.0*
Cc1ccc(C(=O)Nc2ccc(OCc3ccccc3)cc2)cc1[N+](=O)[O-] | -6.5
C/C(Cc1ccccc1)=N\NC(=O)CNC(=O)c1ccc(C(C)(C)C)cc1 | 0.0
O=S(=O)([O-])CCC[n+]1c(SCCCS(=O)(=O)O)sc2ccc(Cl)cc21 | 7.4
COc1ccccc1NS(=O)(=O)c1cccc2cccnc12 | -50.0
CCN(CC)S(=O)(=O)c1cccc(-c2nnc(SCC(=O)N3CCC(C(=O)O)CC3)n2N)c1 | -5.6
Cc1ccc(/C=C2\SC(=S)N(Cc3ccccc3)C2=O)o1 | -9.7
c1ccc(Oc2cc(-n3cccn3)ncn2)cc1 | 9.4
COc1ccc(NC(=O)CSc2ccc3nnc(-c4cccnc4)n3n2)c(OC)c1 | -2.9
Cc1ccc(C(C(=O)NC2CCCC2)N(Cc2ccco2)C(=O)CCC(=O)Nc2cc(C)on2)cc1 (centres undefined) | 810.0*
CCCN1C(=O)/C(=C\C=C2/Sc3ccccc3N2CC)SC1=S | 387.8*
SMILES | Insulin prom act
CCOc1cccc(-c2cc(C(=O)N3N=C(C)CC3(O)C(F)F)c3ccccc3n2)c1 (centres undefined) | 5.6
CCn1c(SCC(=O)O)nc2ccccc21 | 0.0
O=C(Nc1nnc(-c2cccs2)o1)c1ccc(S(=O)(=O)N2CCOCC2)cc1 | 5.6
CC(C)N1CCN(CC#Cc2ccccc2)CC1CCO (centres undefined) | 0.0
Cc1cc(N2C(=O)C=CC2=O)c([N+](=O)[O-])cc1C | 163.2
Cc1cc(NC(=O)CCC(=O)N(Cc2cccs2)C(C(=O)NC2CCCC2)c2cccnc2)no1 (centres undefined) | -2.8
Cc1ccc(-n2nnnc2-c2ccco2)cc1 | 0.0
Cc1ccc2nsnc2c1S(=O)(=O)NCc1ccc2c(c1)OCO2 | 0.0
COc1cccc(-n2nnc3c(=O)n(CC(=O)Nc4ccc(C)cc4)cnc32)c1 | 115.8
CCN(CC)CC(=O)N1c2ccccc2Sc2ccc(Cl)cc21 | 262.2
CN1CC2([N+](=O)[O-])CC=C(OCCO)C([N+](=O)[O-])(C1)C2 (centres undefined) | -7.7
CCS(=O)(=O)c1ccc(O)c(NC(=O)c2cc(OC)c(OC)c(OC)c2)c1 | 0.0
Cc1[nH]c2ccc(F)cc2c1CCN(Cc1ccco1)C(=S)NC(C)(C)C | 347.1*
Cc1cc(C)n2nc(-c3ccc(F)cc3)nc2n1 | 0.0
CCc1nnc(NC(=O)C2COc3ccccc3O2)s1 (centres undefined) | -5.4
O=C(CNS(=O)(=O)c1ccc(Br)cc1)N1CCN(c2ccc(F)cc2)CC1 | 353.8
Cc1ccc(NC(=O)CNC2CCS(=O)(=O)C2)cc1C (centres undefined) | -2.9
Clc1ccc(OCc2nc(-c3ccncc3)no2)c(Cl)c1 | 8.3
Cn1nnc2cc(C(=O)N3CCC(c4ccccc4)C3)ccc21 (centres undefined) | 347.6
CNC(=S)N(Cc1cccs1)Cc1cc2cc(OC)c(OC)cc2[nH]c1=O | 2.6
O=C(Nc1ccc(Cl)cc1C(=O)Nc1ccc(Br)cn1)c1ccco1 | 600.0*
Cc1cc(/C=C2/SC(=S)N(c3ccc([N+](=O)[O-])cc3)C2=O)c(C)n1-c1cccnc1 | 118.8
O=C(COC(=O)c1ncc(Cl)c(Cl)c1Cl)c1ccc(Cl)s1 | -8.1
COc1ccc(OCC(=O)Nc2ccc(N3CCN(C(=O)c4ccccc4C)CC3)cc2)cc1 | 0.0
CCC(C(=O)NC1CCCC1)N(C(=O)Cn1nnc(-c2ccc(C)o2)n1)c1cnc2ccccc2c1 (centres undefined) | 160.0*
SMILES | Insulin prom act
Cc1cccc(C(=O)N[C@H](C(=O)OCC(=O)NC2CCS(=O)(=O)C2)C(C)C)c1 (some centres undefined) | 0.0
CCNC(=O)c1ccccc1CCc1ccccc1 | 5.3
CC[N+]1=C(C)C(C)(C)c2cc(C)ccc21 | 488.2*
Cc1ccc(NC(=O)c2ccncc2)cc1[N+](=O)[O-] | 2.0
C=CCc1cccc(/C=N/NC(=O)CCC(=O)Nc2ccc(C)cc2)c1O | 0.0
CC(C)(C)c1ccc(/C=C/C(=O)Nc2nncs2)cc1 | 0.0
O=C(c1sc2cccc(F)c2c1Cl)N1CCN(c2ncccn2)CC1 | 3.6
Cc1ccc(S(=O)(=O)CCC(=O)N2CCc3ccccc32)cc1 | 3.6
O=C(Nc1nccs1)c1cccc(S(=O)(=O)N2CCCCC2)c1 | 182.4
COc1cc2nc(C3CCC3)nc(N3CCN(c4ccccc4OC)CC3)c2cc1OC | 0.0

Bioassay records (PubChem BioAssay)
